pIC50: −log10 of the molar value.
Legend:
[1] = biological target: T1, KiSS-1 receptor (Homo sapiens, UniProt Q969F8); assay: Displacement of [125I]metastin from human GPR54 receptor expressed in CHO cells; assay type: cell-based
In short: (§1)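 Membranes came from CHO cells stably expressing human or rat GPR54. They were incubated with 135 pM 125I-metastin (40–54) plus compound for 60 min at 25 °C, in Tris binding buffer pH 7.4 with protease inhibitors and 1 mg/ml BSA. Samples were filtered through PEI-pretreated GF/C filters, buffer-washed, and the bound radioactivity was counted.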

[2] = test system: Caco-2; assay: Ratio of permeability from basolateral to apical side to apical to basolateral side of human Caco-2 cells; assay type: ADME, cell-based
In short: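 Caco-2 monolayers were grown to confluence on collagen-coated polycarbonate Transwell membranes. Assay buffer was HBSS with 10 mmol/L HEPES, 15 mmol/L glucose and 1% BSA, pH 7.3–7.5. Compound was dosed apically or basolaterally at 37 °C, 5% CO2. Receivers were sampled at 1 and 2 h and donors at 2 h, in duplicate. A cell-free membrane corrected for nonspecific binding. The B-to-A/A-to-B ratio was derived.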

[3] = Lipophilicity, log D at pH 7.4; assay type: physicochemical; conditions: buffer
[4] = biological target: KiSS-1 receptor (Rattus norvegicus, UniProt Q924U1); assay: Displacement of [125I]metastin from rat GPR54 receptor expressed in CHO cells; assay type: cell-based; in short: as §1
Chain of KiSS-1 receptor (Rattus norvegicus, UniProt Q924U1) (Q924U1 whole entry): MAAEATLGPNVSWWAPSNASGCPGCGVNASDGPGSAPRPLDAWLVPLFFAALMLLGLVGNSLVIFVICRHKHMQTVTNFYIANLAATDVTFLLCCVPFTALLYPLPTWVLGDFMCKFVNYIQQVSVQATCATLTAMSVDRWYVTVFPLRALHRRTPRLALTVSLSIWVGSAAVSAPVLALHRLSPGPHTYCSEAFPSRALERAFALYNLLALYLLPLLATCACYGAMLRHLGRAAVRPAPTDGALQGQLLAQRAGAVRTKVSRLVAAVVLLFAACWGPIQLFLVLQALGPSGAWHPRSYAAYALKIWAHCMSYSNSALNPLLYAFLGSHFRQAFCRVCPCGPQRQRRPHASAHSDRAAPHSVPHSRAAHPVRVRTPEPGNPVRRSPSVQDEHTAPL

[5] = biological target: T1, KiSS-1 receptor; assay: Antagonist activity at human GPR54 receptor assessed as inhibition of metastin-induced calcium mobilization; assay type: functional
In short: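 Cells in MEM with 10% dFBS, penicillin and streptomycin, plated at 30,000 cells/well and cultured overnight. Loaded 60 min at 37 °C in Hepes-buffered saline (pH 7.4) containing 0.1% BSA, Fluo-3AM, 1.25 mM probenecid and 0.04% Pluronic F-127. Washed at 37 °C in the same buffer with BSA and probenecid. Ca²⁺ mobilization read on FLIPR.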

[6] = test system: Rattus norvegicus; assay: Decrease in leutinizing hormone level in castrated Wistar rat plasma at 0.22 mg/kg, iv for 5 times with 10 mins interval measured after 60 mins postdose by radioimmunoassay; assay type: functional; set-up: scale not given: the % may be the effect or the level left
In short: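 Male Wistar rats, 11 weeks old, were castrated 7 days before testing. Compound was suspended at […] in 20% DMSO-40% PEG400. It was given at 0.22 mg/kg (0.8 ml/kg) via jugular catheter five times at 10 min intervals, for 1.1 mg/kg total. Vehicle served as control; n = 8 per group. Blood was drawn before dosing and at 25–180 min, then aprotinin–EDTA plasma was prepared. Values are means SE of eight.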

T1 sequence (Q969F8 whole entry): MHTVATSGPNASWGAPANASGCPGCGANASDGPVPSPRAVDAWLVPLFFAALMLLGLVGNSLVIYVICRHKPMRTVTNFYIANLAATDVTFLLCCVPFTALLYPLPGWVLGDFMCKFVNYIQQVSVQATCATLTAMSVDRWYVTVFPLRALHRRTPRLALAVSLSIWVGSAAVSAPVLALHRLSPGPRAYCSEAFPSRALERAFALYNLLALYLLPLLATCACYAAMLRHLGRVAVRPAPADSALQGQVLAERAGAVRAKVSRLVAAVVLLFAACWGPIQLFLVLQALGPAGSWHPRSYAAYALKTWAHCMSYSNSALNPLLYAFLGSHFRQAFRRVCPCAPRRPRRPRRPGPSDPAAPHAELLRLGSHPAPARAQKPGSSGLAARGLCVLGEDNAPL

pIC50 [1]	logD [3]	Compound	other results
8.10	–	CCNC(CC)CC(=O)Nc1cccc(-c2cc(-c3ccc(F)cc3O)nc(NC(=O)c3ccco3)c2C#N)c1 (racemic)	–
6.74	3.07	CN(C)CC(=O)Nc1cccc(-c2cc(-c3ccccc3O)nc(NC(=O)c3cccs3)c2C#N)c1	Ratio [2]: 1
8.34	2.13	CNCCC(=O)Nc1cccc(-c2cc(-c3ccc(F)cc3O)nc(NC(=O)c3ccco3)c2C#N)c1	pIC50 [4]: 7.70
8.39	–	N#Cc1c(-c2cccc(NC(=O)CN)c2)cc(-c2ccc(F)cc2O)nc1NC(=O)c1ccco1	–
8.44	2.72	N#Cc1c(-c2cccc(N3CCNCC3)c2)cc(-c2ccc(F)cc2O)nc1NC(=O)c1ccco1	pIC50 [5]: 6.03; Ratio [2]: 1.2; Activity [6]: 32%; pIC50 [4]: 7.82
8.00	–	CCNC(C)CC(=O)Nc1cccc(-c2cc(-c3ccc(F)cc3O)nc(NC(=O)c3ccco3)c2C#N)c1 (racemic)	–
7.60	–	N#Cc1c(-c2cccc(CN3CCCNCC3)c2)cc(-c2ccc(F)cc2O)nc1NC(=O)c1ccco1	–
8.00	2.95	CN(C)CCC(=O)Nc1cccc(-c2cc(-c3ccc(F)cc3O)nc(NC(=O)c3ccco3)c2C#N)c1	Ratio [2]: 4.3; pIC50 [4]: 7.33
8.10	2.29	N#Cc1c(-c2cccc(NC(=O)C[C@@H]3CCCN3)c2)cc(-c2ccc(F)cc2O)nc1NC(=O)c1ccco1	pIC50 [4]: 7.59
8.00	2.13	N#Cc1c(-c2cccc(NC(=O)C[C@H]3CCCN3)c2)cc(-c2ccc(F)cc2O)nc1NC(=O)c1ccco1	pIC50 [4]: 7.42
7.92	3.31	CN(C)CC(=O)Nc1cccc(-c2cc(-c3ccc(F)cc3O)nc(NC(=O)c3ccco3)c2C#N)c1	Ratio [2]: 1.4; pIC50 [4]: 6.89
7.74	–	CN1CCN(Cc2cccc(-c3cc(-c4ccc(F)cc4O)nc(NC(=O)c4ccco4)c3C#N)c2)CC1	–
7.80	–	N#Cc1c(-c2cccc(NC(=O)[C@H]3CCCN3)c2)cc(-c2ccc(F)cc2O)nc1NC(=O)c1ccco1	–
–	2.14	N#Cc1c(-c2cccc(NC(=O)CCN)c2)cc(-c2ccc(F)cc2O)nc1NC(=O)c1cccs1	Ratio [2]: 49
7.70	–	CCN1CCN(Cc2cccc(-c3cc(-c4ccc(F)cc4O)nc(NC(=O)c4ccco4)c3C#N)c2)CC1	–
8.08	2.66	CNCC(=O)Nc1cccc(-c2cc(-c3ccc(F)cc3O)nc(NC(=O)c3ccco3)c2C#N)c1	pIC50 [4]: 7.59

pIC50 [1]	logD [3]	Compound	other results
7.82	–	CN1CCN(c2cccc(-c3cc(-c4ccc(F)cc4O)nc(NC(=O)c4ccco4)c3C#N)c2)CC1	–
7.82	–	N#Cc1c(-c2cccc(NC(=O)CN3CCCC3)c2)cc(-c2ccc(F)cc2O)nc1NC(=O)c1ccco1	–
7.52	–	CCN(CC)CC(=O)Nc1cccc(-c2cc(-c3ccc(F)cc3O)nc(NC(=O)c3ccco3)c2C#N)c1	–
8.14	–	N#Cc1c(-c2cccc(N3CCCNCC3)c2)cc(-c2ccc(F)cc2O)nc1NC(=O)c1ccco1	–
8.00	–	CCN(C)CCC(=O)Nc1cccc(-c2cc(-c3ccc(F)cc3O)nc(NC(=O)c3ccco3)c2C#N)c1	–
7.96	4.1	CCN1CCN(c2cccc(-c3cc(-c4ccc(F)cc4O)nc(NC(=O)c4ccco4)c3C#N)c2)CC1	Ratio [2]: 1; pIC50 [4]: 7.33
7.74	–	CC(CC(=O)Nc1cccc(-c2cc(-c3ccc(F)cc3O)nc(NC(=O)c3ccco3)c2C#N)c1)N(C)C (racemic)	–
8.01	–	N#Cc1c(-c2cccc(CN3CCNCC3)c2)cc(-c2ccc(F)cc2O)nc1NC(=O)c1ccco1	–
8.01	–	CC(C)NC(C)CC(=O)Nc1cccc(-c2cc(-c3ccc(F)cc3O)nc(NC(=O)c3ccco3)c2C#N)c1 (racemic)	–
7.74	–	CN1CCC[C@H]1CC(=O)Nc1cccc(-c2cc(-c3ccc(F)cc3O)nc(NC(=O)c3ccco3)c2C#N)c1	–
7.66	–	CCC(CC(=O)Nc1cccc(-c2cc(-c3ccc(F)cc3O)nc(NC(=O)c3ccco3)c2C#N)c1)N(CC)CC (racemic)	–
7.70	–	CN(C)CCNC(=O)c1cccc(-c2cc(-c3ccc(F)cc3O)nc(NC(=O)c3ccco3)c2C#N)c1	–
7.77	–	CCN(CC)C(C)CC(=O)Nc1cccc(-c2cc(-c3ccc(F)cc3O)nc(NC(=O)c3ccco3)c2C#N)c1 (racemic)	–
7.80	–	CCN(CC)CCC(=O)Nc1cccc(-c2cc(-c3ccc(F)cc3O)nc(NC(=O)c3ccco3)c2C#N)c1	–
7.85	–	N#Cc1c(-c2cccc(NC(=O)CC3CCCCN3)c2)cc(-c2ccc(F)cc2O)nc1NC(=O)c1ccco1 (racemic)	–
7.52	–	CN(C)CCN(C)c1cccc(-c2cc(-c3ccc(F)cc3O)nc(NC(=O)c3ccco3)c2C#N)c1	–

— ChEMBL document CHEMBL1177674, “2-acylamino-4,6-diphenylpyridine derivatives as novel GPR54 antagonists with good brain exposure and in vivo efficacy for plasma LH level in male rats” (Bioorg Med Chem, 2010)
